Experimental data from article PMC2947312 (Neuron, 2010).

Assays:
[1] = test system: Aβ peptide variants from CHO-APPswe cells; assay: SELDI-TOF MS of Aβ peptide variants in CHO-APPswe conditioned medium; type: cell-based, Chinese hamster; details: 1 μM
Outline: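 CHO-APPswe cells were treated with vehicle, reference γ-secretase inhibitor (1 µM) or test compound (1 µM). Conditioned medium was immunoprecipitated with anti-Aβ17-24 mAb 4G8. Ciphergen chips were prepared from the medium and analysed by SELDI-TOF mass spectrometry to profile Aβ peptide variants.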

[2] = test system: Aβ42, Aβ40 and Aβtotal produced by CHO-APPswe cells; assay: CHO-APPswe cell-based Aβ assay; set-up: species or system Chinese hamster
Outline: (§1)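 Stable lines: CHO-APPswe is CHO transfected with human APP695 carrying the Swedish double mutation (670/671 K/M to N/L). SH-SY5Y-APP is human neuroblastoma SH-SY5Y transfected with wild-type human APP751. Secreted Aβ40, Aβ42 and Aβtotal were measured in conditioned medium by mAb-specific sandwich ELISAs. Cytotoxicity was checked by Alamar Blue at the same compound concentrations, up to a maximum of 30 μM.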

[3] = test system: Aβ42, Aβ40 and Aβtotal produced by SH-SY5Y-APP cells; assay: SH-SY5Y-APP cell-based Aβ assay; set-up: species or system human
Outline: as §1

[4] = test system: Aβ peptides secreted from Tg 2576 primary mixed brain cultures; assay: Aβ peptides in Tg 2576 mixed brain cultures; type: cell-based, mouse; details: Tg 2576 MBCs
Outline: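 Neuronal cultures came from E17 Tg 2576 embryo brains, grown 6 days, then treated 18 h in triplicate wells at 10 concentrations in 3-fold dilution steps. Vehicle (PEG-400:H2O 80:20 v/v) was the negative control and BMS-299897 the positive control. Aβ38 was read by Meso Scale assay; Aβ40, Aβ42 and Aβtotal by mAb sandwich ELISA. Variants were resolved by anti-Aβ immunoprecipitation, tris-glycine gel electrophoresis and immunoblotting.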

[5] = test system: γ-secretase-mediated ε-site processing of Notch (NΔE); assay: NICD formation in HEK-APP-NΔE_7-4 cells; type: cell-based, human; details: NΔE Notch/APP co-transfected cell line; DAPT 1 μM
Outline: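 HEK293 cells doubly transfected with APP and Notch NΔE were treated overnight with test compound, 1 μM DAPT, or 0.2% v/v DMSO vehicle. Conditioned medium was collected, cell lysates were prepared, and anti-NICD immunoblots were run with GAPDH as a control. NICD was quantified by laser scanning densitometry against a half-volume vehicle sample.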

[6] = test system: γ-secretase (AICD, Aβ42 and Aβ40 formation from APP-CTFs); assay: Cell-free assay of AICD and Aβ formation, CHO-APPswe membranes; type: biochemical, Chinese hamster; details: DAPT 1 μM, Compound 3 over a broad range of concentrations
Outline: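 CHO-APPswe membrane preparations were incubated cell-free with vehicle (0.2% DMSO), 1 μM DAPT, or a range of test compound concentrations. AICD (ε-site) and Aβ42/Aβ40 (γ-site) formation were measured in parallel from the same preparations, semi-quantitatively. Data are mean ± SEM, n ≥ 3.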

| SMILES | effect on Aβ peptide variants (SELDI-TOF MS) [1] | effect on Aβ42, Aβ40 and Aβtotal peptide levels [2] | effect on Aβ42, Aβ40 and Aβtotal peptide levels [3] | effect on Aβ42, Aβ40, Aβ38 and Aβtotal (Meso Scale ELISAs) ([4]; 18 h) | effect on Aβ peptide variants (IP/immunoblot) ([4]; BMS-299897 1 μM) | effect on NICD formation [5] | effect on AICD formation [6] |
| --- | --- | --- | --- | --- | --- | --- | --- |
| C[C@H](c1ccc(F)cc1CCCC(=O)O)N(c1cc(F)ccc1F)S(=O)(=O)c1ccc(Cl)cc1 [BMS-299897] | reduced the levels of all Aβ peptide variants to baseline levels | equivalently inhibited Aβ42, Aβ40 and Aβtotal peptide production | equivalently inhibited Aβ42, Aβ40 and Aβtotal peptide production | dose-dependent decrease in Aβ42, Aβ40, Aβ38 and Aβtotal levels | reduced the levels of all Aβ variants (Aβ37, Aβ38, Aβ40 and Aβ42) to undetectable levels | – | – |
| C[C@H](NC(=O)Cc1cc(F)cc(F)c1)C(=O)N[C@H](C(=O)OC(C)(C)C)c1ccccc1 [DAPT, N-[N-(3,5-difluorophenacetyl)-L-alanyl]-S-phenylglycine t-butyl ester] | – | – | – | – | – | prevented NICD production entirely | totally inhibited |
